Screening data from PubChem BioAssay.
Hits are enriched below; roughly 3.1% of the tested compounds scored in any of these assays.
CHO parental Ca: counter-screen for OX1R antagonists: effect in parental CHO cells | parental CHO-K1, ATP-induced calcium, Fluo-8 fluorescence | inhibition, % at 5.6 µM | hit rate 0.63% among 330,000;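 active means inhibition above that plate's mean sample inhibition plus 3 SD, cut at about 26% in these data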;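 further: 0% = ATP-challenged DMSO wells and 100% = DMSO wells without ATP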
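Assay system: untransfected parental CHO cell line. Also added: ATP agonist challenge. Dosing: one dose, 5.6 µM nominal. Measured by: Fluo-8 fluorescence. Read-out: % inhibition. Benchmarks: ATP wells versus no-ATP DMSO wells. Repeats: no replicates.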
OX1R antag-1: blocks the human orexin 1 receptor | AID 434989 | CHO/OX1R cells, Fluo-8 calcium fluorescence, orexin A | hit rate 0.43% among 330,000 | inhibition, % at 5 µM | O43613;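 active means inhibition above its plate's threshold, mean inhibition of all tested compounds on the plate plus 3 SD, cut at about 37% in these data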;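 further: 0% = orexin A challenge wells and 100% = SB-334867-A antagonist wells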
OX1R antag-2: blocks the human orexin 1 receptor; inhibition, % at 6.6 µM; O43613; OX1R-expressing cells, FRET antagonist read-out; hit rate 1.8% among 330,000; in the data active means inhibition mostly above about 38%, no sharp cut-off; inactive means mostly below about 40%;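 further: 0% = agonist challenge alone and 100% = reference antagonist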
GPR7 antag: blocks human GPR7 receptor signaling. GPR7-expressing cells, fluorescence antagonist assay. inhibition, % at 4.4 µM. hit rate 1.1% among 290,000. AID 1861; in the data active means inhibition above about 16%, passing the limit was not always enough;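 further: cells stimulated with the agonist NPW; 0% = agonist with vehicle and 100% = vehicle without agonist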
Target sequence (P48145 whole entry, looked up): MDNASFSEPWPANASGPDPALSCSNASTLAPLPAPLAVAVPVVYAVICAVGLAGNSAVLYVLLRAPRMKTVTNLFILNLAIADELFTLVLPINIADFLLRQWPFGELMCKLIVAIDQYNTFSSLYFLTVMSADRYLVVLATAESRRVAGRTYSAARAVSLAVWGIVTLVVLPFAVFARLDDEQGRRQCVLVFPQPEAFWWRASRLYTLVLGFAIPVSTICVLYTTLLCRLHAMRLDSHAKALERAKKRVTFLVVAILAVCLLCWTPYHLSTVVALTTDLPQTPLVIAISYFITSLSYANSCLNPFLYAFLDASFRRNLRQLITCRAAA
GalR3 antagonist: blocks the human galanin receptor 3; O60755; HEK293 GalR3-CNG cAMP membrane potential fluorescence; galR3 body fused to GalR1 C-terminus; inhibition, % at 3 µM; hit rate 0.44% among 360,000; AID 651719;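 active means inhibition above the screen-wide average plus 3 SD, cut at about 13% in these data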;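 further: forskolin and galanin both at EC90 stimulate the cells; cAMP rise reported by CNG channel membrane potential dye signal; 0% = forskolin plus galanin with DMSO and 100% = forskolin alone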
Target sequence (O60755 1-299 limits assumed): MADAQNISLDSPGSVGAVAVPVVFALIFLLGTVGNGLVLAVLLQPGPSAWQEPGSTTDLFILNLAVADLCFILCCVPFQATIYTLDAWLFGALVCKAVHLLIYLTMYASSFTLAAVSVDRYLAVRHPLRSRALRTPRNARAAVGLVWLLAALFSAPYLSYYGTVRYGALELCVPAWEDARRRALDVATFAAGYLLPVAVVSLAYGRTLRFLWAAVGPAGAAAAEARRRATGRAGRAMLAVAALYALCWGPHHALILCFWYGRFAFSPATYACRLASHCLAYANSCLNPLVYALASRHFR
GalR3 conf: GalR3 (human) antagonism, confirmation | HEK293 GalR3 CNG cAMP biosensor, membrane potential fluorescence; galR3 fused to GalR1 carboxy tail; challenged with forskolin and galanin at EC90 | hit rate 59% among 1,600 | inhibition, % at 3 µM | AID 652245 | shares compounds with GalR3 antagonist;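 active means inhibition above the primary screen's cutoff, the mean inhibition of all screened compounds plus 3 SD, cut at about 13% in these data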;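 further: 0% = forskolin plus galanin and 100% = forskolin alone with DMSO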
HEK-CNG parental: counter-screen for GalR3 antagonists: nonspecific agonists in parental HEK-CNG cells | activation, % at 3 µM | shares compounds with GalR3 antagonist | HEK293-CNG parental cells, cAMP membrane potential fluorescence; normalised: DMSO wells 0%, forskolin wells 100% | hit rate 10% among 1,600; in the data active means activation above about 1.3%
Starred values were filed as active, the others as inactive; · = no result shown.

SMILES	CHO parental Ca	OX1R antag-1	OX1R antag-2	GPR7 antag	GalR3 antagonist	GalR3 conf	HEK-CNG parental
COc1ccc(CC(=O)N2CCN(c3ccc(C4=NNC(=O)CC4C)cc3)CC2)cc1 (stereo unspecified)	-14	-15	33	-4	76*	87*	0
CCOc1ccccc1C(=O)Nc1ccc(NC(=O)c2ccccc2)cc1	-11	-1	16	-8	-11	·	·
CC(O)CN(CC(C)O)c1ccc2c(c1)Cc1cc([N+](=O)[O-])ccc1-2 (stereo unspecified)	·	·	·	·	13*	27*	1.4*
O=S(=O)(NCC1CN(S(=O)(=O)c2c(F)cccc2F)C1)c1ccc2c(c1)OCCO2	1	29	10	·	73*	103*	0
COc1ccccc1NC(=S)NCc1ccco1	-6	-9	11	0	-5	·	·
CC(Oc1ccc(Cl)cc1)/C(N)=N/O (stereo unspecified)	-2	5	1	-9	16*	5	0
Cc1cc(NCCO)nc(-n2nc(C)cc2C)n1	0	9	1	3	13*	0	0
COCCNC(=O)c1cnn2c(C(F)F)cc(-c3ccc(C)cc3)nc12	-18	-35	14	-10	-2	·	·
Cn1c(=O)c2c(nc(NCc3cccnc3)n2Cc2ccc(Cl)cc2)n(C)c1=O	-12	-32	10	8	24*	9	1
COc1ccc(Cn2c(=O)[nH]c3cc(C(=O)N4CCN(Cc5ccccc5)CC4)ccc3c2=O)cc1	-30	-33	6	-8	65*	88*	0
COc1ccccc1CN1CCc2c([nH]c3ccccc23)C1	-16	-36	14	2	-3	·	·
CCC(=O)N(C1=C(NC(C)C)C(=O)c2ccccc2C1=O)C(C)C	-5	2	44	-11	0	·	·
Cc1ccc(S(=O)(=O)Nc2ccc3c(c2)n(C)c(=O)n3C)c(C)c1	-1	5	30	-13	1	·	·
Cc1oc(-c2ccccc2)cc1C(=O)Nc1cccc(/C=C/C(=O)O)c1	·	·	·	0	75*	111*	0
CC(=O)Nc1cccc(NC=C(C#N)C#N)c1	1	-19	15	-9	15*	-5	0
Cc1ccc(C(CNS(=O)(=O)c2ccc(F)cc2C)N2CCN(C)CC2)cc1 (stereo unspecified)	-3	-20	6	·	-6	·	·
CCN(CC)S(=O)(=O)c1ccc(C(=O)NCCN(C)C)cc1	1	-23	4	-3	20*	4	0
COc1cc(/C=C2\SC(=Nc3c(C)n(C)n(-c4ccccc4)c3=O)NC2=O)ccc1O	·	·	·	-3	31*	34*	0
O=C(NCc1ccccc1)[C@@H]1CCCN1C(=O)[C@H]1CCCN1C(=O)c1ccc(F)cc1	·	·	·	·	5	·	·
O=C1C(=O)N(CCS(=O)(=O)c2ccccc2)c2ccc(Cl)cc21	-21	-20	13	22	-7	·	·
CC(=O)Nc1ncc(Cc2cccc(Cl)c2Cl)s1	-2	-10	16	-7	-4	·	·
CC(C)(C)NC(=O)COC(=O)c1snc(C(=O)NC2CCCCC2)c1N	12	26	53	9	101*	123*	-1
O=C(NN=C1CCCCCCC1)c1ccccn1	-4	-16	3	11	-3	·	·
c1ccc2c(c1)ccc1ccccc12	-14	-1	7	·	-7	·	·
Cc1c(C(=O)O)cccc1-c1ccc(/C=C2/NC(=O)N(c3ccccc3)C2=O)o1	2	-18	24	-3	-4	·	·
SMILES	CHO parental Ca	OX1R antag-1	OX1R antag-2	GPR7 antag	GalR3 antagonist	GalR3 conf	HEK-CNG parental
Cc1cc(Br)c(OCc2ccc(C(=O)N/N=C/c3ccc[nH]3)cc2)c(Br)c1	-19	0	12	·	61*	12	0
Cc1cccc(-c2nnc(N)s2)c1	-10	-9	10	0	13*	2	0
CCOc1ccc(Br)cc1S(=O)(=O)N1CCC(C(N)=O)CC1	10	-6	8	0	18*	-2	0
COc1ccc(CN2CCN(C(=O)Cn3nc(C)n4cccc4c3=O)CC2)c(OC)c1OC	-4	-22	4	-7	-1	·	·
CC1CCCCC1NC(=O)c1ccc(NC2=NC3CS(=O)(=O)CC3S2)cc1 (stereo unspecified)	1	-8	10	-2	0	·	·
C=CCNC(=O)/C(=C/c1cn(-c2ccccc2)nc1-c1cccc([N+](=O)[O-])c1)NC(=O)c1ccccc1	-22	-16	8	-6	16*	8	0
CNCC(O)c1ccc(OC(=O)C(C)(C)C)c(OC(=O)C(C)(C)C)c1 (stereo unspecified)	-8	-33	6	·	55*	63*	13*
O=C(Nc1ccc(Cl)cc1)c1cccc(N2C(=O)C3C4CCC(C4)C3C2=O)c1 (stereo unspecified)	-20	-26	17	0	92*	-1	0
CCCOc1ccc(Br)cc1CSC(=N)N	14	0	12	54*	50*	95*	5.8*
CNc1ncnc2c1ncn2[C@@H]1O[C@H](CO)[C@@H](O)[C@H]1O	-2	9	16	·	77*	17*	0
Cc1nc2sc(C#N)c(N)c2c2c1CCCC2	-22	-20	63	-19	27*	34*	0
Cn1c(=O)c2[nH]c(Cc3cccc(O)c3)nc2n(C)c1=O	·	·	·	·	5	·	·
COC(=O)c1cc2c(c3c4cc(OC)ccc4n(S(=O)(=O)c4ccccc4)c13)C(=O)N(Cc1ccc(C(F)(F)F)cc1)C2	·	·	·	·	-3	·	·
Fc1cccc(-c2nnn3c2nc(Cl)c2ccccc23)c1	·	·	·	2	14*	6	3.8*
COc1ccc(C(=O)Nc2ccc(N3CCOCC3)cc2)cc1S(=O)(=O)N1CCOCC1	·	·	·	·	-2	·	·
Cn1cc(CC(=O)Nc2ccc(Oc3cccnc3)cc2)c2ccccc21	·	·	·	·	-6	·	·
Cc1ccc(-c2n[nH]c(=S)c3ccccc23)cc1S(=O)(=O)NCC1CCCO1 (stereo unspecified)	-27	-41	26	5	-5	·	·
COc1ccc(CNC(=O)c2sc(=O)n(Cc3ccc(-c4ccccc4)cc3)c2C)cc1OC	·	·	·	·	26*	16*	-1
O=C(CN(Cc1ccccc1Cl)C(=O)CCC(=O)Nc1nccs1)NCC1CCCO1 (stereo unspecified)	-10	-28	20	5	-6	·	·
O=c1c(-c2ccccc2)c(O)c2c(n1-c1ccccc1)CCCC2	-3	11	0	0	-8	·	·
O=c1[nH]cccc1-c1nc2ccccc2n1Cc1ccc(F)cc1	-13	-9	-2	-1	87*	-3	-1
